Reference: ChEMBL document CHEMBL5724801, “EUbOPEN Chemogenomics Library - Multiplex” (2024)
“And” between values parts separate entries of the source, which are not always exact repeats. Equal values may be shown once.

System: Fibroblast
Experiment: Multiplex assay against human fibroblast
Format: toxicity, cell-based
Procedure, shortened: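 With compound added, live cells were imaged on a CQ1 microscope at 37°C and 5% CO2; staining with Hoechst33342, BioTracker Green Microtubule Cytoskeleton Dye, MitoTracker Red and Annexin V Alexa Fluor 680 had been done at seeding. The CellPathfinder machine-learning gating scheme split cells into Hoechst high-intensity objects or normal cells, normal cells into healthy, pyknosed or fragmented nuclei, and pyknosed cells into mitotic or apoptotic. The tubulin, mitochondrial-mass and membrane-permeability phenotypes are per cents of healthy-nucleus cells.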

[1] = 12 h, 1 µM, compound concentration 1 uM
[2] = 12 h, 10 µM, compound concentration 10 uM
[3] = 24 h, 1 µM, compound concentration 1 uM
[4] = 24 h, 10 µM, compound concentration 10 uM
[5] = 48 h, 1 µM, compound concentration 1 uM
[6] = 48 h, 10 µM, compound concentration 10 uM

S=C(NCCCc1c[nH]cn1)NCCCN(Cc1ccc(Cl)c(Cl)c1)c1ccc(Br)cn1
Population Apoptotic (%) [1]: 40% and 31% | Population Fragmented Nuclei (%) [1]: 13% and 30% | Population Healthy Nuclei (%) [1]: 71% and 50% | Population Hoechst High Intensity Objects (%) [1]: 5% and 4% | Population Membrane Permeable-Phenotype (%) [1]: 1% and 5% | Population Mitochondria Different-Phenotype (%) [1]: 5% and 6% | Population Mitotic Cells (%) [1]: 60% and 68% | Population Normal (%) [1]: 94% and 95% | Population Pyknosed Nuclei (%) [1]: 14% and 18% | Population Tubulin-Different-Phenotype (%) [1]: 26% and 37% | Total Cell Count [1]: 142 and 181 | Population Apoptotic (%) [2]: 47% and 52% | Population Fragmented Nuclei (%) [2]: 27% and 34% | Population Healthy Nuclei (%) [2]: 56% and 53% | Population Hoechst High Intensity Objects (%) [2]: 3% and 5% | Population Membrane Permeable-Phenotype (%) [2]: 0% | Population Mitochondria Different-Phenotype (%) [2]: 15% and 10% | Population Mitotic Cells (%) [2]: 52% and 47% | Population Normal (%) [2]: 96% and 94% | Population Pyknosed Nuclei (%) [2]: 16% and 12% | Population Tubulin-Different-Phenotype (%) [2]: 89% | Total Cell Count [2]: 220 and 279 | Population Apoptotic (%) [3]: 69% and 23% | Population Fragmented Nuclei (%) [3]: 15% and 30% | Population Healthy Nuclei (%) [3]: 74% and 57% | Population Hoechst High Intensity Objects (%) [3]: 4% and 1% | Population Membrane Permeable-Phenotype (%) [3]: 2% | Population Mitochondria Different-Phenotype (%) [3]: 2% and 6% | Population Mitotic Cells (%) [3]: 30% and 76% | Population Normal (%) [3]: 95% and 98% | Population Pyknosed Nuclei (%) [3]: 9% and 11% | Population Tubulin-Different-Phenotype (%) [3]: 28% and 42% | Total Cell Count [3]: 137 and 183 | Population Apoptotic (%) [4]: 66% and 61% | Population Fragmented Nuclei (%) [4]: 22% and 27% | Population Healthy Nuclei (%) [4]: 61% and 59% | Population Hoechst High Intensity Objects (%) [4]: 1% and 4% | Population Membrane Permeable-Phenotype (%) [4]: 0% and 2% | Population Mitochondria Different-Phenotype (%) [4]: 19% and 7% | Population Mitotic Cells (%) [4]: 33% and 38% | Population Normal (%) [4]: 98% and 95% | Population Pyknosed Nuclei (%) [4]: 15% and 13% | Population Tubulin-Different-Phenotype (%) [4]: 93% and 95% | Total Cell Count [4]: 214 and 248 | Population Apoptotic (%) [5]: 75% and 35% | Population Fragmented Nuclei (%) [5]: 27% and 30% | Population Healthy Nuclei (%) [5]: 67% and 59% | Population Hoechst High Intensity Objects (%) [5]: 3% and 4% | Population Membrane Permeable-Phenotype (%) [5]: 0% and 5% | Population Mitochondria Different-Phenotype (%) [5]: 0% and 3% | Population Mitotic Cells (%) [5]: 25% and 64% | Population Normal (%) [5]: 96% and 95% | Population Pyknosed Nuclei (%) [5]: 5% and 10% | Population Tubulin-Different-Phenotype (%) [5]: 24% and 36% | Total Cell Count [5]: 156 and 178 | Population Apoptotic (%) [6]: 62% and 63% | Population Fragmented Nuclei (%) [6]: 27% and 31% | Population Healthy Nuclei (%) [6]: 59% and 60% | Population Hoechst High Intensity Objects (%) [6]: 6% and 5% | Population Membrane Permeable-Phenotype (%) [6]: 0% | Population Mitochondria Different-Phenotype (%) [6]: 7% and 1% | Population Mitotic Cells (%) [6]: 37% and 36% | Population Normal (%) [6]: 93% and 94% | Population Pyknosed Nuclei (%) [6]: 12% and 7% | Population Tubulin-Different-Phenotype (%) [6]: 91% and 86% | Total Cell Count [6]: 230 and 293

CN1CCC(C(=O)c2cccc(NC(=O)c3c(F)cc(F)cc3F)n2)CC1
Population Apoptotic (%) [1]: 28% and 40% | Population Fragmented Nuclei (%) [1]: 16% and 28% | Population Healthy Nuclei (%) [1]: 64% and 53% | Population Hoechst High Intensity Objects (%) [1]: 3% and 2% | Population Membrane Permeable-Phenotype (%) [1]: 1% and 5% | Population Mitochondria Different-Phenotype (%) [1]: 4% and 10% | Population Mitotic Cells (%) [1]: 71% and 60% | Population Normal (%) [1]: 96% and 97% | Population Pyknosed Nuclei (%) [1]: 18% | Population Tubulin-Different-Phenotype (%) [1]: 28% and 43% | Total Cell Count [1]: 153 and 142 | Population Apoptotic (%) [2]: 32% and 36% | Population Fragmented Nuclei (%) [2]: 12% and 23% | Population Healthy Nuclei (%) [2]: 74% and 54% | Population Hoechst High Intensity Objects (%) [2]: 4% | Population Membrane Permeable-Phenotype (%) [2]: 1% and 6% | Population Mitochondria Different-Phenotype (%) [2]: 7% and 6% | Population Mitotic Cells (%) [2]: 67% and 63% | Population Normal (%) [2]: 95% | Population Pyknosed Nuclei (%) [2]: 13% and 22% | Population Tubulin-Different-Phenotype (%) [2]: 42% and 63% | Total Cell Count [2]: 266 and 142 | Population Apoptotic (%) [3]: 45% and 40% | Population Fragmented Nuclei (%) [3]: 12% and 34% | Population Healthy Nuclei (%) [3]: 74% and 43% | Population Hoechst High Intensity Objects (%) [3]: 1% | Population Membrane Permeable-Phenotype (%) [3]: 0% and 6% | Population Mitochondria Different-Phenotype (%) [3]: 2% and 10% | Population Mitotic Cells (%) [3]: 55% and 59% | Population Normal (%) [3]: 98% | Population Pyknosed Nuclei (%) [3]: 12% and 21% | Population Tubulin-Different-Phenotype (%) [3]: 21% and 45% | Total Cell Count [3]: 156 and 148 | Population Apoptotic (%) [4]: 54% and 37% | Population Fragmented Nuclei (%) [4]: 13% and 30% | Population Healthy Nuclei (%) [4]: 71% and 50% | Population Hoechst High Intensity Objects (%) [4]: 3% and 2% | Population Membrane Permeable-Phenotype (%) [4]: 0% and 5% | Population Mitochondria Different-Phenotype (%) [4]: 6% and 8% | Population Mitotic Cells (%) [4]: 45% and 62% | Population Normal (%) [4]: 96% and 97% | Population Pyknosed Nuclei (%) [4]: 14% and 19% | Population Tubulin-Different-Phenotype (%) [4]: 37% and 65% | Total Cell Count [4]: 258 and 153 | Population Apoptotic (%) [5]: 71% and 56% | Population Fragmented Nuclei (%) [5]: 16% and 42% | Population Healthy Nuclei (%) [5]: 74% and 46% | Population Hoechst High Intensity Objects (%) [5]: 3% and 2% | Population Membrane Permeable-Phenotype (%) [5]: 0% and 5% | Population Mitochondria Different-Phenotype (%) [5]: 1% and 5% | Population Mitotic Cells (%) [5]: 28% and 43% | Population Normal (%) [5]: 96% and 97% | Population Pyknosed Nuclei (%) [5]: 8% and 10% | Population Tubulin-Different-Phenotype (%) [5]: 25% and 67% | Total Cell Count [5]: 164 and 156 | Population Apoptotic (%) [6]: 71% and 54% | Population Fragmented Nuclei (%) [6]: 17% and 36% | Population Healthy Nuclei (%) [6]: 71% and 55% | Population Hoechst High Intensity Objects (%) [6]: 5% and 3% | Population Membrane Permeable-Phenotype (%) [6]: 0% and 3% | Population Mitochondria Different-Phenotype (%) [6]: 7% and 3% | Population Mitotic Cells (%) [6]: 28% and 45% | Population Normal (%) [6]: 94% and 96% | Population Pyknosed Nuclei (%) [6]: 10% and 7% | Population Tubulin-Different-Phenotype (%) [6]: 40% and 69% | Total Cell Count [6]: 272 and 152

CSc1ccccc1N1CCN(CCCCCC(=O)NC2CCCc3ccccc32)CC1.Cl (stereo unspecified)
Population Apoptotic (%) [1]: 37% and 50% | Population Fragmented Nuclei (%) [1]: 26% and 32% | Population Healthy Nuclei (%) [1]: 49% and 41% | Population Hoechst High Intensity Objects (%) [1]: 6% and 2% | Population Membrane Permeable-Phenotype (%) [1]: 1% and 9% | Population Mitochondria Different-Phenotype (%) [1]: 15% and 7% | Population Mitotic Cells (%) [1]: 62% and 50% | Population Normal (%) [1]: 93% and 97% | Population Pyknosed Nuclei (%) [1]: 24% and 25% | Population Tubulin-Different-Phenotype (%) [1]: 65% and 74% | Total Cell Count [1]: 126 and 135 | Population Apoptotic (%) [2]: 58% and 66% | Population Fragmented Nuclei (%) [2]: 25% and 34% | Population Healthy Nuclei (%) [2]: 57% and 50% | Population Hoechst High Intensity Objects (%) [2]: 5% | Population Membrane Permeable-Phenotype (%) [2]: 0% | Population Mitochondria Different-Phenotype (%) [2]: 78% and 36% | Population Mitotic Cells (%) [2]: 41% and 33% | Population Normal (%) [2]: 94% | Population Pyknosed Nuclei (%) [2]: 17% and 14% | Population Tubulin-Different-Phenotype (%) [2]: 95% and 92% | Total Cell Count [2]: 220 and 242 | Population Apoptotic (%) [3]: 52% and 37% | Population Fragmented Nuclei (%) [3]: 29% and 33% | Population Healthy Nuclei (%) [3]: 52% and 43% | Population Hoechst High Intensity Objects (%) [3]: 6% and 3% | Population Membrane Permeable-Phenotype (%) [3]: 0% and 3% | Population Mitochondria Different-Phenotype (%) [3]: 21% and 11% | Population Mitotic Cells (%) [3]: 47% and 62% | Population Normal (%) [3]: 93% and 96% | Population Pyknosed Nuclei (%) [3]: 18% and 23% | Population Tubulin-Different-Phenotype (%) [3]: 40% and 64% | Total Cell Count [3]: 133 and 130 | Population Apoptotic (%) [4]: 90% and 66% | Population Fragmented Nuclei (%) [4]: 22% and 33% | Population Healthy Nuclei (%) [4]: 66% and 56% | Population Hoechst High Intensity Objects (%) [4]: 7% and 3% | Population Membrane Permeable-Phenotype (%) [4]: 0% | Population Mitochondria Different-Phenotype (%) [4]: 81% and 51% | Population Normal (%) [4]: 92% and 96% | Population Pyknosed Nuclei (%) [4]: 11% and 9% | Population Tubulin-Different-Phenotype (%) [4]: 98% and 90% | Total Cell Count [4]: 211 and 258 | Population Apoptotic (%) [5]: 61% and 44% | Population Fragmented Nuclei (%) [5]: 26% and 33% | Population Healthy Nuclei (%) [5]: 56% and 45% | Population Hoechst High Intensity Objects (%) [5]: 6% and 1% | Population Membrane Permeable-Phenotype (%) [5]: 2% and 0% | Population Mitochondria Different-Phenotype (%) [5]: 17% and 12% | Population Mitotic Cells (%) [5]: 38% and 56% | Population Normal (%) [5]: 93% and 98% | Population Pyknosed Nuclei (%) [5]: 17% and 20% | Population Tubulin-Different-Phenotype (%) [5]: 69% and 64% | Total Cell Count [5]: 132 and 124 | Population Apoptotic (%) [6]: 91% and 68% | Population Fragmented Nuclei (%) [6]: 25% and 38% | Population Healthy Nuclei (%) [6]: 61% and 53% | Population Hoechst High Intensity Objects (%) [6]: 8% and 4% | Population Membrane Permeable-Phenotype (%) [6]: 0% and 2% | Population Mitochondria Different-Phenotype (%) [6]: 82% and 33% | Population Normal (%) [6]: 91% and 95% | Population Pyknosed Nuclei (%) [6]: 12% and 8% | Population Tubulin-Different-Phenotype (%) [6]: 97% and 83% | Total Cell Count [6]: 195 and 281
